17 molecules from ChEMBL document CHEMBL1131099, “Biologically active oligodeoxyribonucleotides. 5. 5'-End-substituted d(TGGGAG) possesses anti-human immunodeficiency virus type 1 activity by forming a G-quadruplex structure” (J Med Chem, 1998) can be followed below.

Bounds are passed on as bounds.

Assay [1] concerns MT4. In words: Cytotoxicity was measured against MT-4 cells using MTT assay. To be noted: Homo sapiens. The format is functional. For orientation: Formazan colour is commonly taken as a measure of viable cells.
Assay [2] deals with MT4. In words: In vitro inhibitory activity for cytopathicities induced by HIV-1III B against MT-4 cells. The format is functional, cell-based. To be noted: Homo sapiens. The gist of the method: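 Exponentially growing MT-4 cells were pelleted (140g, 5 min), infected in a small volume of RPMI-1640 with 100 TCID50 HIV-1 IIIB for 1 h, washed, and plated at 2.5 × 10⁴ cells/well with serial oligonucleotide dilutions. Viability was read by MTT at day 6. IC50 was taken from dose-response curves, as the mean of duplicate or quadruplicate ± SD.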
(In general: Damage to the host cells serves as the signal in cytopathic effect assays.)

Usually CC50 stands for the concentration that lowers cell viability or growth by half. Higher therefore signals better tolerance by the cells. The IC50 is the concentration that gives 50% inhibition. The molecule `Cc1cn([C@H]2C[C@H](OP(=O)(O)OC[C@H]3O[C@@H](n4cnc5c(=O)[nH]c(N)nc54)C[C@@H]3OP(=O)(O)OC[C@H]3O[C@@H](n4cnc5c(=O)[nH]c(N)nc54)C[C@@H]3OP(=O)(O)OC[C@H]3O[C@@H](n4cnc5c(=O)[nH]c(N)nc54)CC3OP(=O)(O)OC[C@H]3O[C@@H](n4cnc5c(N)ncnc54)C[C@@H]3OP(=O)(O)OC[C@H]3O[C@@H](n4cnc5c(=O)[nH]c(N)nc54)C[C@@H]3O[Si](c3ccccc3)(c3ccccc3)C(C)(C)C)[C@@H](CO[Si](c3ccccc3)(c3ccccc3)C(C)(C)C)O2)c(=O)[nH]c1=O` (some centres undefined) came in with a CC50 in the assay on MT4 [1] greater than 40 µM. The molecule also showed an IC50 with MT4 [2] of 6 µM.
In the assay with MT4 [1], `Cc1cn([C@H]2C[C@H](OP(=O)(O)OC[C@H]3O[C@@H](n4cnc5c(O)nc(N)nc54)C[C@@H]3OP(=O)(O)OC[C@H]3O[C@@H](n4cnc5c(O)nc(N)nc54)C[C@@H]3O)[C@@H](COCc3ccc(OCc4ccccc4)c(OCc4ccccc4)c3)O2)c(=O)[nH]c1=O` gave a CC50 greater than 70 µM. The IC50 in the assay with MT4 [2] was greater than 70 µM.
Take `COc1ccc(C(OC[C@H]2O[C@@H](n3cc(C)c(=O)[nH]c3=O)C[C@@H]2OP(=O)(O)OC[C@H]2O[C@@H](n3cnc4c(=O)[nH]c(N)nc43)C[C@@H]2OP(=O)(O)OC[C@H]2O[C@@H](n3cnc4c(=O)[nH]c(N)nc43)C[C@@H]2OP(=O)(O)OC[C@H]2O[C@@H](n3cnc4c(=O)[nH]c(N)nc43)C[C@@H]2OP(=O)(O)OC[C@H]2O[C@@H](n3cnc4c(N)ncnc43)C[C@@H]2OP(=O)(O)OC[C@H]2O[C@@H](n3cnc4c(=O)[nH]c(N)nc43)C[C@@H]2O)(c2ccccc2)c2ccc(OC)cc2)cc1`: the CC50 in the assay on MT4 [1] was 38 µM. The same molecule displayed an IC50 with MT4 [2] of 1 µM.
`Cc1cn([C@H]2C[C@H](OP(=O)(O)OC[C@H]3O[C@@H](n4cnc5c(=O)[nH]c(N)nc54)C[C@@H]3OP(=O)(O)OC[C@H]3O[C@@H](n4cnc5c(=O)[nH]c(N)nc54)C[C@@H]3OP(=O)(O)OC[C@H]3O[C@@H](n4cnc5c(=O)[nH]c(N)nc54)C[C@@H]3OP(=O)(O)OC[C@H]3O[C@@H](n4cnc5c(N)ncnc54)C[C@@H]3OP(=O)(O)OC[C@H]3O[C@@H](n4cnc5c(=O)[nH]c(N)nc54)C[C@@H]3O)[C@@H](CO)O2)c(=O)[nH]c1=O` came in with a CC50 in the assay on MT4 [1] greater than 40 µM. For the same molecule, the IC50 with MT4 [2] is greater than 40 µM.
For `Cc1cn([C@H]2C[C@H](OP(=O)(O)OC[C@H]3O[C@@H](n4cnc5c(=O)[nH]c(N)nc54)C[C@@H]3OP(=O)(O)OC[C@H]3O[C@@H](n4cnc5c(=O)[nH]c(N)nc54)C[C@@H]3OP(=O)(O)OC[C@H]3O[C@@H](n4cnc5c(=O)[nH]c(N)nc54)C[C@@H]3OP(=O)(O)OC[C@H]3O[C@@H](n4cnc5c(N)ncnc54)C[C@@H]3OP(=O)(O)OC[C@H]3O[C@@H](n4cnc5c(=O)[nH]c(N)nc54)C[C@@H]3O)[C@@H](COC3(c4ccccc4)c4ccccc4Oc4ccccc43)O2)c(=O)[nH]c1=O`, the CC50 with MT4 [1] was greater than 40 µM. This molecule also showed a 50% inhibitory concentration (IC50) in the assay with MT4 [2] of 0.95 µM.
Taken in the same sequence, the figures for `Cc1cn([C@H]2C[C@H](OP(=O)(O)OC[C@H]3O[C@@H](n4cc(C)c(=O)[nH]c4=O)C[C@@H]3OP(=O)(O)OC[C@H]3O[C@@H](n4cnc5c(=O)[nH]c(N)nc54)C[C@@H]3OP(=O)(O)OC[C@H]3O[C@@H](n4cnc5c(=O)[nH]c(N)nc54)C[C@@H]3OP(=O)(O)OC[C@H]3O[C@@H](n4cnc5c(=O)[nH]c(N)nc54)C[C@@H]3OP(=O)(O)OC[C@H]3O[C@@H](n4cnc5c(=O)[nH]c(N)nc54)C[C@@H]3O)[C@@H](COCc3ccc(OCc4ccccc4)c(OCc4ccccc4)c3)O2)c(=O)[nH]c1=O` were greater than 40 µM and 0.56 µM.
`Cc1cn([C@H]2C[C@H](OP(=O)(O)OC[C@H]3O[C@@H](n4cnc5c(=O)[nH]c(N)nc54)C[C@@H]3OP(=O)(O)OC[C@H]3O[C@@H](n4cc(C)c(=O)[nH]c4=O)C[C@@H]3OP(=O)(O)OC[C@H]3O[C@@H](n4cnc5c(=O)[nH]c(N)nc54)C[C@@H]3OP(=O)(O)OC[C@H]3O[C@@H](n4cnc5c(N)ncnc54)C[C@@H]3OP(=O)(O)OC[C@H]3O[C@@H](n4cnc5c(=O)[nH]c(N)nc54)C[C@@H]3O)[C@@H](COCc3ccc(OCc4ccccc4)c(OCc4ccccc4)c3)O2)c(=O)[nH]c1=O`: the CC50 in the assay with MT4 [1] was greater than 24 µM. In the assay with MT4 [2], the IC50 was greater than 24 µM.
Molecule `Cc1cn([C@H]2C[C@H](OP(=O)(O)OC[C@H]3O[C@@H](n4cnc5c(=O)[nH]c(N)nc54)C[C@@H]3OP(=O)(O)OC[C@H]3O[C@@H](n4cnc5c(=O)[nH]c(N)nc54)C[C@@H]3OP(=O)(O)OC[C@H]3O[C@@H](n4cnc5c(=O)[nH]c(N)nc54)C[C@@H]3OP(=O)(O)OC[C@H]3O[C@@H](n4cnc5c(N)ncnc54)C[C@@H]3OP(=O)(O)OC[C@H]3O[C@@H](n4cnc5c(=O)[nH]c(N)nc54)C[C@@H]3O)[C@@H](COCc3ccc(OCc4ccccc4)cc3)O2)c(=O)[nH]c1=O` gave a CC50 in the assay with MT4 [1] greater than 40 µM. In the assay on MT4 [2], this molecule yielded an IC50 of 1.9 µM.
`Cc1cn([C@H]2C[C@H](OP(=O)(O)OC[C@H]3O[C@@H](n4cnc5c(=O)[nH]c(N)nc54)C[C@@H]3OP(=O)(O)OC[C@H]3O[C@@H](n4cnc5c(=O)[nH]c(N)nc54)C[C@@H]3OP(=O)(O)OC[C@H]3O[C@@H](n4cnc5c(=O)[nH]c(N)nc54)C[C@@H]3OP(=O)(O)OC[C@H]3O[C@@H](n4cnc5c(N)ncnc54)C[C@@H]3OP(=O)(O)OC[C@H]3O[C@@H](n4cnc5c(=O)[nH]c(N)nc54)C[C@@H]3O)[C@@H](COCc3ccc(-c4ccccc4)cc3)O2)c(=O)[nH]c1=O`: the CC50 with MT4 [1] was greater than 40 µM. Moreover, inhibition with MT4 [2] was half-maximal at 2.8 µM (IC50).
For `Cc1cn([C@H]2C[C@H](OP(=O)(O)OC[C@H]3O[C@@H](n4cnc5c(=O)[nH]c(N)nc54)C[C@@H]3OP(=O)(O)OC[C@H]3O[C@@H](n4cnc5c(=O)[nH]c(N)nc54)C[C@@H]3OP(=O)(O)OC[C@H]3O[C@@H](n4cnc5c(=O)[nH]c(N)nc54)C[C@@H]3OP(=O)(O)OC[C@H]3O[C@@H](n4cnc5c(N)ncnc54)C[C@@H]3OP(=O)(O)OC[C@H]3O[C@@H](n4cnc5c(=O)[nH]c(N)nc54)C[C@@H]3O[Si](c3ccccc3)(c3ccccc3)C(C)(C)C)[C@@H](CO)O2)c(=O)[nH]c1=O` the same measures were 7.7 µM and greater than 40 µM.
The molecule `Cc1cn([C@H]2C[C@H](OP(=O)(O)OC[C@H]3O[C@@H](n4cc(C)c(=O)[nH]c4=O)C[C@@H]3OP(=O)(O)OC[C@H]3O[C@@H](n4cnc5c(O)nc(N)nc54)C[C@@H]3OP(=O)(O)OC[C@H]3O[C@@H](n4cnc5c(O)nc(N)nc54)C[C@@H]3OP(=O)(O)OC[C@H]3O[C@@H](n4cnc5c(O)nc(N)nc54)C[C@@H]3O)[C@@H](COCc3ccc(OCc4ccccc4)c(OCc4ccccc4)c3)O2)c(=O)[nH]c1=O` gave a CC50 in the assay with MT4 [1] of 40 µM. The molecule further displayed an IC50 in the assay on MT4 [2] greater than 40 µM.
For `Cc1cn([C@H]2C[C@H](OP(=O)(O)OC[C@H]3O[C@@H](n4cnc5c(=O)[nH]c(N)nc54)C[C@@H]3OP(=O)(O)OC[C@H]3O[C@@H](n4cnc5c(=O)[nH]c(N)nc54)C[C@@H]3OP(=O)(O)OC[C@H]3O[C@@H](n4cnc5c(=O)[nH]c(N)nc54)C[C@@H]3OP(=O)(O)OC[C@H]3O[C@@H](n4cnc5c(=O)[nH]c(N)nc54)C[C@@H]3O)[C@@H](COCc3ccc(OCc4ccccc4)c(OCc4ccccc4)c3)O2)c(=O)[nH]c1=O` the same measures were greater than 40 µM and 0.66 µM.
Turning to `Cc1cn([C@H]2C[C@H](OP(=O)(O)OC[C@H]3O[C@@H](n4cnc5c(=O)[nH]c(N)nc54)C[C@@H]3OP(=O)(O)OC[C@H]3O[C@@H](n4cnc5c(=O)[nH]c(N)nc54)C[C@@H]3OP(=O)(O)OC[C@H]3O[C@@H](n4cnc5c(=O)[nH]c(N)nc54)C[C@@H]3OP(=O)(O)OC[C@H]3O[C@@H](n4cnc5c(N)ncnc54)C[C@@H]3OP(=O)(O)OC[C@H]3O[C@@H](n4cnc5c(=O)[nH]c(N)nc54)C[C@@H]3O)[C@@H](CO[Si](C)(C)C(C)(C)C)O2)c(=O)[nH]c1=O`, the CC50 with MT4 [1] was 1.2 µM. In addition, the IC50 in the assay with MT4 [2] is greater than 40 µM.
Regarding `Cc1cn([C@H]2C[C@H](OP(=O)(O)OC[C@H]3O[C@@H](n4cnc5c(=O)[nH]c(N)nc54)C[C@@H]3OP(=O)(O)OC[C@H]3O[C@@H](n4cnc5c(=O)[nH]c(N)nc54)C[C@@H]3OP(=O)(O)OC[C@H]3O[C@@H](n4cnc5c(=O)[nH]c(N)nc54)C[C@@H]3OP(=O)(O)OC[C@H]3O[C@@H](n4cnc5c(N)ncnc54)C[C@@H]3OP(=O)(O)OC[C@H]3O[C@@H](n4cnc5c(=O)[nH]c(N)nc54)C[C@@H]3O)[C@@H](CO[Si](c3ccccc3)(c3ccccc3)C(C)(C)C)O2)c(=O)[nH]c1=O`, the CC50 in the assay with MT4 [1] is greater than 40 µM. In the assay with MT4 [2], half-maximal inhibition (IC50) was put at 0.88 µM.
For the molecule `Cc1cn([C@H]2C[C@H](OP(=O)(O)OC[C@H]3O[C@@H](n4cnc5c(=O)[nH]c(N)nc54)C[C@@H]3OP(=O)(O)OC[C@H]3O[C@@H](n4cnc5c(=O)[nH]c(N)nc54)C[C@@H]3OP(=O)(O)OC[C@H]3O[C@@H](n4cnc5c(=O)[nH]c(N)nc54)C[C@@H]3OP(=O)(O)OC[C@H]3O[C@@H](n4cnc5c(N)ncnc54)C[C@@H]3OP(=O)(O)OC[C@H]3O[C@@H](n4cnc5c(=O)[nH]c(N)nc54)C[C@@H]3O)[C@@H](COC(c3ccccc3)c3ccccc3)O2)c(=O)[nH]c1=O`, the CC50 in the assay with MT4 [1] was greater than 40 µM. For the same molecule, half-maximal inhibition in the assay with MT4 [2] (IC50) was put at 4.3 µM.
For `Cc1cn([C@H]2C[C@H](OP(=O)(O)OC[C@H]3O[C@@H](n4cnc5c(=O)[nH]c(N)nc54)C[C@@H]3OP(=O)(O)OC[C@H]3O[C@@H](n4cnc5c(=O)[nH]c(N)nc54)C[C@@H]3OP(=O)(O)OC[C@H]3O[C@@H](n4cnc5c(=O)[nH]c(N)nc54)C[C@@H]3OP(=O)(O)OC[C@H]3O[C@@H](n4cnc5c(N)ncnc54)C[C@@H]3OP(=O)(O)OC[C@H]3O[C@@H](n4cnc5c(=O)[nH]c(N)nc54)C[C@@H]3O)[C@@H](COC3(c4ccccc4)c4ccccc4-c4ccccc43)O2)c(=O)[nH]c1=O` the same measures were greater than 40 µM and 1.3 µM.
For `Cc1cn([C@H]2C[C@H](OP(=O)(O)OC[C@H]3O[C@@H](n4cnc5c(=O)[nH]c(N)nc54)C[C@@H]3OP(=O)(O)OC[C@H]3O[C@@H](n4cnc5c(=O)[nH]c(N)nc54)C[C@@H]3OP(=O)(O)OC[C@H]3O[C@@H](n4cnc5c(=O)[nH]c(N)nc54)C[C@@H]3OP(=O)(O)OC[C@H]3O[C@@H](n4cnc5c(N)ncnc54)C[C@@H]3OP(=O)(O)OC[C@H]3O[C@@H](n4cnc5c(=O)[nH]c(N)nc54)C[C@@H]3O)[C@@H](COCc3ccccc3-c3ccccc3)O2)c(=O)[nH]c1=O` the same measures were greater than 40 µM and 1.2 µM.
